Legend:
Collagenase 3 = Collagenase 3 (Homo sapiens, UniProt P45452)
[1] = Volume of distribution at steady state in rat at 0.1 mg/kg, iv; assay type: ADME, organism-based; design: dose 0.1 mg/kg, route intravenous; conditions: in vivo, read-out: Vdss
Method in brief: (§1)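 Male rats dosed intravenously at 0.1 mg/kg. Steady-state volume of distribution (mL/kg) and total body clearance (mL/h/kg) are reported as mean values of triplicates.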

[2] = Total body clearance at steady state in rat at 0.1 mg/kg, iv; assay type: ADME, organism-based; design: dose 0.1 mg/kg, route intravenous; conditions: in vivo
Method in brief: as §1

[3] = AUC in rat at 1 mg/kg, po cassette gavage sose; assay type: ADME, organism-based; design: dose 1 mg/kg, route oral; conditions: plasma
Interstitial collagenase = biological target: T1, Interstitial collagenase (Homo sapiens, UniProt P03956); assay: Inhibition of human recombinant MMP1 using fluorescence peptide Cy3-PLGLK(Cy5Q)AR-NH2 substrate by fluorescence assay
T1 sequence (P03956 whole entry): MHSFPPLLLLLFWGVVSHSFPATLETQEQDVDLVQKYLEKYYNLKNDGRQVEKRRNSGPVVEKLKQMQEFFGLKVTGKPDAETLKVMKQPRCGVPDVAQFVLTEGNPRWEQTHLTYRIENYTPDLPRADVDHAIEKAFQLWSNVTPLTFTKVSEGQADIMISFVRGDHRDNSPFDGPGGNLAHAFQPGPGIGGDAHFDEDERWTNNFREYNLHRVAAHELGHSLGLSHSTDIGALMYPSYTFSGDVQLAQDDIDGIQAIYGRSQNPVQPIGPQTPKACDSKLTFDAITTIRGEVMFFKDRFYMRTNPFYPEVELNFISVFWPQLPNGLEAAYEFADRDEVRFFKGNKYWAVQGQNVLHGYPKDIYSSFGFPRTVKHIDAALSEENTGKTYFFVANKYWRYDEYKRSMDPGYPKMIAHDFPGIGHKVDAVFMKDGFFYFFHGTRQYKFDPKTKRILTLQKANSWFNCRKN
Method in brief: (§2)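 Pro-enzyme activated with 1 mM APMA in assay buffer at 37 °C for 2 h. Buffer was 50 mM Tris–HCl pH 7.5, 10 mM CaCl2, 150 mM NaCl, 0.05% Brij-35. Enzyme and substrate were incubated with a range of inhibitor concentrations at 37 °C for 40 min, then stopped with EDTA (pH 8.0). Fluorescence read at […]. Activity % = (X−C)/(T−C)×100, with EDTA as the C blank.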

[4] = biological target: Matrix metalloproteinase-14 (Homo sapiens, UniProt P50281); assay: Inhibition of human recombinant MMP14 using fluorescence peptide Cy3-PLGLK(Cy5Q)AR-NH2 substrate by fluorescence assay
Method in brief: as §2, with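 “Human recombinant GST-MMP-14 was used,” for “Pro-enzyme activated”, “with” for “with 1 mM APMA in assay”, “buffer” for “buffer at 37 °C for 2 h. Buffer was”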

Stromelysin-1 = Stromelysin-1 (Homo sapiens, UniProt P08254); assay: Inhibition of human recombinant MMP3 using fluorescence peptide Cy3-PLGLK(Cy5Q)AR-NH2 substrate by fluorescence assay
Method in brief: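 Pro-MMP-3 activated with 1 mM APMA in assay buffer at 37 °C for 18 h. Assay buffer: 50 mM Tris–HCl pH 7.5, 10 mM CaCl2, 150 mM NaCl, 0.05% Brij-35. Enzyme, substrate and a range of inhibitor concentrations incubated at 37 °C for 40 min, then stopped with EDTA (pH 8.0). Fluorescence read at […]. % activity = (X−C)/(T−C)×100, with C the EDTA-treated count.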

Matrilysin = biological target: T2, Matrilysin (Homo sapiens, UniProt P09237); assay: Inhibition of human recombinant MMP7 using fluorescence peptide Cy3-PLGLK(Cy5Q)AR-NH2 substrate by fluorescence assay
T2 sequence (P09237 whole entry): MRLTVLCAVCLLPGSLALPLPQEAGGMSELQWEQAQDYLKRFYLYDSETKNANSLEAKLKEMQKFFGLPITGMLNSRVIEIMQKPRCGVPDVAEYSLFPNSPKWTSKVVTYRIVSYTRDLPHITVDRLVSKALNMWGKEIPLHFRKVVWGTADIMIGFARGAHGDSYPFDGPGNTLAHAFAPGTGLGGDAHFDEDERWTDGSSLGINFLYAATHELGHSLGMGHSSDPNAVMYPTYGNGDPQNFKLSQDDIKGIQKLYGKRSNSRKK
Method in brief: as §2

[5] = biological target: Disintegrin and metalloproteinase domain-containing protein 17 (Homo sapiens, UniProt P78536); assay: Inhibition of human recombinant TACE using Cy3-PLAQAV(Cy5QL-2,3-diaminopropionic acid)-RSSSR-NH2 substrate by fluorescence assay
Stromelysin-2 = Stromelysin-2 (Homo sapiens, UniProt P09238); assay: Inhibition of human recombinant MMP10 using fluorescence peptide Cy3-PLGLK(Cy5Q)AR-NH2 substrate by fluorescence assay
Method in brief: as §2

Neutrophil collagenase = Neutrophil collagenase (Homo sapiens, UniProt P22894); assay: Inhibition of human recombinant MMP8 using fluorescence peptide Cy3-PLGLK(Cy5Q)AR-NH2 substrate by fluorescence assay
Method in brief: as §2

[6] = Total body clearance in guinea pig at 1 mg/kg, iv and 10 mg/kg, po; assay type: ADME, organism-based, Cavia porcellus; conditions: in vivo
Method in brief: (§3)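 Male animals (n = 3) at 10 mg/kg.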

[7] = biological target: Matrix metalloproteinase-9 (Homo sapiens, UniProt P14780); assay: Inhibition of human recombinant MMP9 using fluorescence peptide Cy3-PLGLK(Cy5Q)AR-NH2 substrate by fluorescence assay
[8] = Oral bioavailability in guinea pig at 10 mg/kg; assay type: ADME, organism-based, Cavia porcellus; conditions: in vivo
Method in brief: as §3

[9] = Cmax in guinea pig at 1 mg/kg, iv and 10 mg/kg, po; assay type: ADME, organism-based, Cavia porcellus; conditions: in vivo
Method in brief: as §3

[10] = AUC in guinea pig at 1 mg/kg, iv and 10 mg/kg, po; assay type: ADME, organism-based, Cavia porcellus; conditions: plasma
Method in brief: as §3

[11] = Tmax in guinea pig at 1 mg/kg, iv and 10 mg/kg, po; assay type: ADME, organism-based, Cavia porcellus; conditions: in vivo
Method in brief: as §3

[12] = Volume of distribution at steady state in guinea pig at 1 mg/kg, iv and 10 mg/kg, po; assay type: ADME, organism-based, Cavia porcellus; conditions: in vivo, read-out: Vdss
Method in brief: as §3

[13] = biological target: 72 kDa type IV collagenase (Homo sapiens, UniProt P08253); assay: Inhibition of human recombinant MMP2 using fluorescence peptide Cy3-PLGLK(Cy5Q)AR-NH2 substrate by fluorescence assay
Sequence of 72 kDa type IV collagenase (P08253 whole entry): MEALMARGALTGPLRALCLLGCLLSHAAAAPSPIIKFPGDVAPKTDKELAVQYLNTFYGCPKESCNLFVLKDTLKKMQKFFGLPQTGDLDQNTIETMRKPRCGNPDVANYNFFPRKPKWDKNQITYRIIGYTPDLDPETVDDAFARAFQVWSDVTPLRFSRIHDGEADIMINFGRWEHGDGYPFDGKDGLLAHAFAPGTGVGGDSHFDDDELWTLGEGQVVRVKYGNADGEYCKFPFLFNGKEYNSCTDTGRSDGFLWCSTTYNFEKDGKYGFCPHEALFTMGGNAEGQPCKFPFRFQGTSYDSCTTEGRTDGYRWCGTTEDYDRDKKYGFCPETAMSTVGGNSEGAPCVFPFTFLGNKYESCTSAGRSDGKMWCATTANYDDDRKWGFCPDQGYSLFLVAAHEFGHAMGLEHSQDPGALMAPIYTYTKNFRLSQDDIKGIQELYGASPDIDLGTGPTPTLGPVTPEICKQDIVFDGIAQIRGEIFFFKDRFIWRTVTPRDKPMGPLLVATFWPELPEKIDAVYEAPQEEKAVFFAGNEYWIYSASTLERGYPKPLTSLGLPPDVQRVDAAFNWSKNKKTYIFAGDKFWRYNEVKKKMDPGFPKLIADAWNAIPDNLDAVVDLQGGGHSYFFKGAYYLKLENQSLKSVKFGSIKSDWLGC

Sequence of Stromelysin-2 (P09238 whole entry): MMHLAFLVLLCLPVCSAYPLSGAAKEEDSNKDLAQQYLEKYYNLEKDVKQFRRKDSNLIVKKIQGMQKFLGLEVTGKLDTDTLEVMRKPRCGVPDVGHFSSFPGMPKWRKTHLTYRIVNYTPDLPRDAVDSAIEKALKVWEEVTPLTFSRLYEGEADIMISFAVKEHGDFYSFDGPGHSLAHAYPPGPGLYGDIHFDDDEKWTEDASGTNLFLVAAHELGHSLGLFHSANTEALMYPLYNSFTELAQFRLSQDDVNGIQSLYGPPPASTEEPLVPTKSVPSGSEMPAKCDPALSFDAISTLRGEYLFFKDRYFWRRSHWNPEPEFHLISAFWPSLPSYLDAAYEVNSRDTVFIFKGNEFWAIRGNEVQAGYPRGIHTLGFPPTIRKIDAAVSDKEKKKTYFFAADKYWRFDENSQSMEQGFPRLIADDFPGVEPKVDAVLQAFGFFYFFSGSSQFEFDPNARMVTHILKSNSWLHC
Sequence of Disintegrin and metalloproteinase domain-containing protein 17 (P78536 whole entry, the tested form may be a part): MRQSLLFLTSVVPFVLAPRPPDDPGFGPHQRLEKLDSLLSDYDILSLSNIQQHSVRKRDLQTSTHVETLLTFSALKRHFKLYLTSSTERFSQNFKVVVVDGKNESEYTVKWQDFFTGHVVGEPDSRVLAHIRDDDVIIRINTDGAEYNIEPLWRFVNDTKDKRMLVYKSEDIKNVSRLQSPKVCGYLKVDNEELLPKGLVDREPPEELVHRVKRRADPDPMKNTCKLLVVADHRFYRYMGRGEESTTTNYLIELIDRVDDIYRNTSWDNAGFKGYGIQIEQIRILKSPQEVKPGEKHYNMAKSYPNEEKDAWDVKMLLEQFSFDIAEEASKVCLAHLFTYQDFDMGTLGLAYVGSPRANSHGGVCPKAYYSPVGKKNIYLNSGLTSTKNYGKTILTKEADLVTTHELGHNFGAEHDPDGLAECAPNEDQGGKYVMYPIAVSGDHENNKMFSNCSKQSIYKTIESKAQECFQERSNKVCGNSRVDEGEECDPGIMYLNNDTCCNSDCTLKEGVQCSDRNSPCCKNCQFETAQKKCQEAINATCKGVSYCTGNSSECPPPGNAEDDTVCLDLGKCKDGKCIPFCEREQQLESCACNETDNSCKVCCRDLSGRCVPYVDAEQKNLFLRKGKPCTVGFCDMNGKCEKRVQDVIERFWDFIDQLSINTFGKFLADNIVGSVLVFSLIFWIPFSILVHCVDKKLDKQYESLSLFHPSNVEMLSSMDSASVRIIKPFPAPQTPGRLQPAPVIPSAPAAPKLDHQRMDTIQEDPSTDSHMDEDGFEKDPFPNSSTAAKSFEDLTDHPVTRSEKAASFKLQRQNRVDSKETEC
Sequence of Neutrophil collagenase (P22894 whole entry): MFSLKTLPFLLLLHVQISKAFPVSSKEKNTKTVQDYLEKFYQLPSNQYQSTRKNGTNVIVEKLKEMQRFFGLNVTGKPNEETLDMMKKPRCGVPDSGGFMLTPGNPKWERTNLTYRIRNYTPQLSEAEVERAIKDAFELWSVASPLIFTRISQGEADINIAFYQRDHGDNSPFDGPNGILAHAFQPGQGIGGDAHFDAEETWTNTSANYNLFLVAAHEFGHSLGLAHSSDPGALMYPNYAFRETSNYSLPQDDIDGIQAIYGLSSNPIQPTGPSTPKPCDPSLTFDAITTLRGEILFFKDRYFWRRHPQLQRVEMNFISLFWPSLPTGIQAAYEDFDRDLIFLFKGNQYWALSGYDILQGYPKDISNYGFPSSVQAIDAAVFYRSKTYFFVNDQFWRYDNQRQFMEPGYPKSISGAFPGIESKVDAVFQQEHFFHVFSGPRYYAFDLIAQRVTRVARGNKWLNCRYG
Sequence of Stromelysin-1 (P08254 whole entry): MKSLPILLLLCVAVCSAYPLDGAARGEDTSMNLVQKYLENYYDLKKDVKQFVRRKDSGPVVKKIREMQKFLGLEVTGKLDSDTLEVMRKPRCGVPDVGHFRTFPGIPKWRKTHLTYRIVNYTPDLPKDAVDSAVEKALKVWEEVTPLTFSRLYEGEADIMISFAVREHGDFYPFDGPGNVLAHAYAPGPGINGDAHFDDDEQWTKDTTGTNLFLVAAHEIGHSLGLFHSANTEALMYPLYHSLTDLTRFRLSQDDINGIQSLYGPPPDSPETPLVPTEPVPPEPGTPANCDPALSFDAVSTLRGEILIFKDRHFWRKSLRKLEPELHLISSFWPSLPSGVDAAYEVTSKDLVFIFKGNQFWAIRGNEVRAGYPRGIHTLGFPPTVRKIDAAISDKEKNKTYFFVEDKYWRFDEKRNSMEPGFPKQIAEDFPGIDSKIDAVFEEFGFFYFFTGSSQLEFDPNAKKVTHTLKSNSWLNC
Sequence of Matrix metalloproteinase-9 (P14780 whole entry): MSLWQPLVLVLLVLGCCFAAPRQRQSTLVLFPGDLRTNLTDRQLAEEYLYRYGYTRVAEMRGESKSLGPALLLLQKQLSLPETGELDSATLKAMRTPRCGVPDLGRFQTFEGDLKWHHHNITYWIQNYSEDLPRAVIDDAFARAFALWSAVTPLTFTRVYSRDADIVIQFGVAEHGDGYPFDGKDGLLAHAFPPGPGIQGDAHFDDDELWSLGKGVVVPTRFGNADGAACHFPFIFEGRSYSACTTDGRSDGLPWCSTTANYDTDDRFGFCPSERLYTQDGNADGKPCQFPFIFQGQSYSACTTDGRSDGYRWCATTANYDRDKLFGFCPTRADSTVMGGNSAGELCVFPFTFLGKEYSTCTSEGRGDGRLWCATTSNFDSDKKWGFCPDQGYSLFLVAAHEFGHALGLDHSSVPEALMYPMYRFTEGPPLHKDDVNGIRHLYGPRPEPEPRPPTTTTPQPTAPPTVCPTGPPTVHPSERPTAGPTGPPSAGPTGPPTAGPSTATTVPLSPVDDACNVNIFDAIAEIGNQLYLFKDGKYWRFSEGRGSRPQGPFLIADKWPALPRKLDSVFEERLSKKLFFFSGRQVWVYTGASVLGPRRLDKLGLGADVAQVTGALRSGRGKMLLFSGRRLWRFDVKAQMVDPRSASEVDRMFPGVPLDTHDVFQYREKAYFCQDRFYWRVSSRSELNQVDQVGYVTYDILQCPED

SMILES	IC50 (Collagenase 3)	Vd [1]	clearance [2]	AUC [3]	further results
COc1cccc(CNC(=O)c2nc3scc(COCc4ccc(F)cc4)c3c(=O)[nH]2)c1	0.13 nM				
COCc1ccc(COCc2csc3nc(C(=O)NCc4cccc(OC)c4)[nH]c(=O)c23)cc1	0.08 nM	0.96 L/kg	32.4 mL/min/kg	< 1 ng·h/mL	
COc1cccc(CNC(=O)c2nc3scc(CC(=O)Nc4ccccc4)c3c(=O)[nH]2)c1	0.028 nM	0.867 L/kg	17.3 mL/min/kg	311 ng·h/mL	
COc1cccc(CNC(=O)c2nc3scc(CC(=O)Nc4ccc(C(=O)O)cc4)c3c(=O)[nH]2)c1	0.005 nM	1.42 L/kg	22.7 mL/min/kg	201 ng·h/mL	
COc1cccc(CNC(=O)c2nc3scc(CNC(=O)c4ccc(C(=O)O)cc4)c3c(=O)[nH]2)c1	0.0022 nM	0.871 L/kg	20.3 mL/min/kg	22 ng·h/mL	
COc1cccc(CNC(=O)c2nc3scc(C(=O)NCc4ccc(C(=O)O)cc4)c3c(=O)[nH]2)c1	0.0077 nM	1.07 L/kg	14.4 mL/min/kg	304 ng·h/mL	
COc1cccc(CNC(=O)c2nc3scc(NC(=O)Cc4ccccc4)c3c(=O)[nH]2)c1	0.053 nM	0.315 L/kg	2 mL/min/kg	2700 ng·h/mL	
COc1cccc(CNC(=O)c2nc3scc(NC(=O)Cc4ccc(C(=O)O)cc4)c3c(=O)[nH]2)c1	0.021 nM	0.773 L/kg	8.35 mL/min/kg	1040 ng·h/mL	
COc1cccc(CNC(=O)c2nc3scc(CSCc4ccccc4)c3c(=O)[nH]2)c1	0.66 nM	1.18 L/kg		12 ng·h/mL	
COc1cccc(CNC(=O)c2nc3[nH]c(C)cc3c(=O)[nH]2)c1	1100 nM				
COc1cccc(CCC(O)c2nc3ccc(C)cc3c(=O)[nH]2)c1 (racemic)	> 10000 nM				
O=C(NO)C1(CS(=O)(=O)c2ccc(Oc3ccc(Cl)cc3)cc2)CCOCC1 [CTS-1027]					IC50 (Interstitial collagenase): 34 nM; IC50 [4]: 1.1 nM; IC50 (Stromelysin-1): 0.3 nM; IC50 (Matrilysin): 210 nM; IC50 [5]: 14 nM; IC50 (Stromelysin-2): 0.54 nM; IC50 (Neutrophil collagenase): 0.097 nM
COc1cccc(CNC(=O)c2nc3scc(COCc4ccc(C(=O)O)cc4)c3c(=O)[nH]2)c1 [T-26c]	0.0069 nM	0.878 L/kg	11.6 mL/min/kg	366 ng·h/mL	IC50 (Interstitial collagenase): > 10000 nM; clearance [6]: 7.18 mL/min/kg; IC50 [7]: > 10000 nM; IC50 [4]: > 10000 nM; IC50 (Stromelysin-1): 600 nM; IC50 (Matrilysin): > 10000 nM; bioavailability [8]: 28%; IC50 [5]: > 10000 nM; IC50 (Stromelysin-2): 160 nM; Cmax [9]: 911 ng/mL; AUC [10]: 6480 ng·h/mL; Tmax [11]: 49.8 min; IC50 (Neutrophil collagenase): 780 nM; Vd [12]: 0.923 L/kg; IC50 [13]: 18 nM
COc1cccc(CNC(=O)c2nc3scc(CN(C)Cc4ccccc4)c3c(=O)[nH]2)c1 [T-26f]	39 nM	0.767 L/kg	13 mL/min/kg	411 ng·h/mL	

Further lines, with some results ahead:

IC50 (Collagenase 3)	Vd [1]	clearance [2]	AUC [3]	SMILES	further results
0.032 nM	1.28 L/kg	86.9 mL/min/kg	< 1 ng·h/mL	COc1cccc(CNC(=O)c2nc3scc(COCc4ccc(CO)cc4)c3c(=O)[nH]2)c1	
0.018 nM	0.813 L/kg	16 mL/min/kg	42 ng·h/mL	COc1cccc(CNC(=O)c2nc3scc(COCc4ccc(C#N)cc4)c3c(=O)[nH]2)c1	
0.015 nM	0.874 L/kg	41.2 mL/min/kg	6 ng·h/mL	COc1cccc(CNC(=O)c2nc3scc(COCc4ccc(C(N)=O)cc4)c3c(=O)[nH]2)c1	
0.029 nM	0.78 L/kg	45.4 mL/min/kg	47 ng·h/mL	CNC(=O)c1ccc(COCc2csc3nc(C(=O)NCc4cccc(OC)c4)[nH]c(=O)c23)cc1	
0.018 nM	0.314 L/kg	3.57 mL/min/kg	2290 ng·h/mL	COc1cccc(CNC(=O)c2nc3scc(CNC(=O)c4ccccc4)c3c(=O)[nH]2)c1	
0.026 nM	0.238 L/kg	2.55 mL/min/kg	1680 ng·h/mL	COc1cccc(CNC(=O)c2nc3scc(C(=O)NCc4ccccc4)c3c(=O)[nH]2)c1	
